Measured values: ChEMBL document CHEMBL1126990, “Design and synthesis of 18F-labeled neurotoxic analogs of MPTP” (J Med Chem, 1993)

Key:
[1] = species: Mus musculus; assay: Biodistribution of [18F]-radiolabeled compound in the mouse bone after 5 minutes (average uptake in (%injected dose)/(% body weight); type: ADME, organism-based, Bone element; details: in vivo
Outline: (§1)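 Adult male C57 Black mice (about 20 g), anesthetized with 1 mg sodium pentobarbital ip, given 0.1 mL (~0.05 mCi) tracer via tail vein. Killed by cervical dislocation at set times (5–90 min). Organs sampled, counted, weighed. Injected dose measured against weighed standards, minus residual tail activity. %id/g multiplied by body weight gives normalized uptake. Mean ± SD, N = 3 (N = 2 at 5 min).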

[2] = species: Mus musculus; assay: Biodistribution of [18F]-radiolabeled compound in the mouse intestine after 5 minutes (average uptake in (%injected dose)/(% body weight); type: ADME, organism-based; details: in vivo; outline: as §1
[3] = species: Mus musculus; assay: Biodistribution of [18F]-radiolabeled compound in the mouse spleen after 5 minutes (average uptake in (%injected dose)/(% body weight); type: ADME, organism-based; details: in vivo; outline: as §1
[4] = separate experiments, n=4); type: ADME
Outline: (§2)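 Rat liver MAO (crude P2 mitochondrial fraction from adult male Wistar rats, in pH 7.4 phosphate buffer) incubated with substrate at 30 μM to 5 mM; colorimetric detection of H2O2 formed. Blanks contained 0.1 mM pargyline. Vmax and Km from linear regression of Lineweaver-Burk plots; means ± SE of n separate experiments; ANOVA with post-hoc Scheffe test.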

[5] = species: Mus musculus; assay: Biodistribution of [18F]-radiolabeled compound in the mouse lung after 60 minutes (average uptake in (%injected dose)/(% body weight); type: ADME, organism-based; details: in vivo, 1 h; outline: as §1
[6] = species: Mus musculus; assay: Biodistribution of [18F]-radiolabeled compound in the mouse liver after 30 minutes (average uptake in (%injected dose)/(% body weight); type: ADME, organism-based; details: in vivo, 0.5 h; outline: as §1
[7] = species: Mus musculus; assay: Biodistribution of [18F]-radiolabeled compound in the mouse kidney after 5 minutes (average uptake in (%injected dose)/(% body weight); type: ADME, organism-based; details: in vivo; outline: as §1
[8] = species: Mus musculus; assay: Biodistribution of [18F]-radiolabeled compound in the mouse blood after 90 minutes (average uptake in (%injected dose)/(% body weight); type: ADME, organism-based; details: in vivo, 1.5 h; outline: as §1
[9] = species: Mus musculus; assay: Biodistribution of [18F]-radiolabeled compound in the mouse kidney after 30 minutes (average uptake in (%injected dose)/(% body weight); type: ADME, organism-based; details: in vivo, 0.5 h; outline: as §1
[10] = species: Mus musculus; assay: Biodistribution of [18F]-radiolabeled compound in the mouse intestine after 15 minutes (average uptake in (%injected dose)/(% body weight); type: ADME, organism-based; details: in vivo, 0.25 h; outline: as §1
[11] = species: Mus musculus; assay: Biodistribution of [18F]-radiolabeled compound in the mouse intestine after 30 min (average uptake in (%injected dose)/(% body weight); type: ADME, organism-based; details: in vivo, 0.5 h; outline: as §1
[12] = species: Mus musculus; assay: Biodistribution of [18F]-radiolabeled compound in the mouse muscle after 30 minutes (average uptake in (%injected dose)/(% body weight); type: ADME, organism-based, Muscle tissue; details: in vivo, 0.5 h; outline: as §1
[13] = species: Mus musculus; assay: Biodistribution of [18F]-radiolabeled compound in the mouse blood after 5 minutes (average uptake in (%injected dose)/(% body weight); type: ADME, organism-based; details: in vivo; outline: as §1
[14] = Ratio between Vmax and Km; type: ADME; outline: as §2
[15] = species: Mus musculus; assay: Biodistribution of [18F]-radiolabeled compound in the mouse intestine after 60 minutes (average uptake in (%injected dose)/(% body weight); type: ADME, organism-based; details: in vivo, 1 h; outline: as §1
[16] = species: Mus musculus; assay: Biodistribution of [18F]-radiolabeled compound in the mouse heart after 90 minutes (average uptake in (%injected dose)/(% body weight); type: ADME, organism-based; details: in vivo, 1.5 h; outline: as §1
[17] = species: Mus musculus; assay: Biodistribution of [18F]-radiolabeled compound in the mouse bone after 30 minutes (average uptake in (%injected dose)/(% body weight); type: ADME, organism-based, Bone element; details: in vivo, 0.5 h; outline: as §1
[18] = species: Mus musculus; assay: Biodistribution of [18F]-radiolabeled compound in the mouse brain after 5 minutes (average uptake in (%injected dose)/(% body weight); type: ADME, organism-based; details: in vivo; outline: as §1
[19] = species: Mus musculus; assay: Biodistribution of [18F]-radiolabeled compound in the mouse kidney after 90 minutes (average uptake in (%injected dose)/(% body weight); type: ADME, organism-based; details: in vivo, 1.5 h; outline: as §1
[20] = species: Mus musculus; assay: Biodistribution of [18F]-radiolabeled compound in the mouse muscle after 5 minutes (average uptake in (%injected dose)/(% body weight); type: ADME, organism-based, Muscle tissue; details: in vivo; outline: as §1
[21] = species: Mus musculus; assay: Biodistribution of [18F]-radiolabeled compound in the mouse bone after 60 minutes (average uptake in (%injected dose)/(% body weight); type: ADME, organism-based, Bone element; details: in vivo, 1 h; outline: as §1
[22] = species: Mus musculus; assay: Biodistribution of [18F]-radiolabeled compound in the mouse blood after 30 minutes (average uptake in (%injected dose)/(% body weight); type: ADME, organism-based; details: in vivo, 0.5 h; outline: as §1
[23] = species: Mus musculus; assay: Biodistribution of [18F]-radiolabeled compound in the mouse intestine after 90 minutes (average uptake in (%injected dose)/(% body weight); type: ADME, organism-based; details: in vivo, 1.5 h; outline: as §1
[24] = species: Mus musculus; assay: Biodistribution of [18F]-radiolabeled compound in the mouse kidney after 15 minutes (average uptake in (%injected dose)/(% body weight); type: ADME, organism-based; details: in vivo, 0.25 h; outline: as §1
[25] = species: Mus musculus; assay: Biodistribution of [18F]-radiolabeled compound in the mouse kidney after 60 minutes (average uptake in (%injected dose)/(% body weight); type: ADME, organism-based; details: in vivo, 1 h; outline: as §1
[26] = species: Mus musculus; assay: Biodistribution of [18F]-radiolabeled compound in the mouse liver after 15 minutes (average uptake in (%injected dose)/(% body weight); type: ADME, organism-based; details: in vivo, 0.25 h; outline: as §1

CN1CC=C(c2ccccc2CF)CC1
Time [1]: 0.87 min | Time [2]: 1.36 min | Time [3]: 1.37 min | Km [4]: 159 µM | Time [5]: 1.6 min | Time [6]: 1.36 min | Time [7]: 4.04 min | Time [8]: 0.25 min | Time [9]: 1.36 min | Time [10]: 1.99 min | Time [11]: 1.06 min | Time [12]: 0.43 min | Time [13]: 0.67 min | Ratio [14]: 3.83 | Time [15]: 0.88 min | Time [16]: 1.84 min | Time [17]: 1.91 min | Time [18]: 1.48 min | Time [19]: 0.72 min | Time [20]: 0.61 min | Time [21]: 2.22 min | Time [22]: 0.4 min | Time [23]: 2.32 min | Time [24]: 2.64 min | Time [25]: 0.94 min | Time [26]: 2.33 min
